# According to ChEMBL document CHEMBL4330069, “Boosting the efficacy of anti-MRSA β-lactam antibiotics via an easily accessible, non-cytotoxic and orally bioavailable FtsZ inhibitor” (Eur J Med Chem, 2019):
# Legend:
# [1] = test system: Staphylococcus aureus; assay: Synergistic antibacterial activity against multidrug-resistant Staphylococcus aureus isolate 3332 in presence of cefuroxime by broth microdilution assay; assay type: functional
# Summary of the method: (§1)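 CLSI broth microdilution on clinical MRSA isolates. MICs were measured for the β-lactam alone, the test agent alone and the two combined. Compounds were dissolved in DMSO, and growth inhibition was scored by eye. FIC index is the sum, over both agents, of MIC in combination divided by MIC alone. An FIC index ≤0.5 was taken as synergy.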
# [2] = test system: Staphylococcus aureus; assay: Synergistic antibacterial activity against multidrug-resistant Staphylococcus aureus isolate 2490 in presence of meropenem by broth microdilution assay; assay type: functional
# Summary of the method: (§2)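 Clinical MRSA isolate panel; compound and β-lactam tested alone and in combination by CLSI broth microdilution, compounds dissolved in DMSO, growth inhibition scored by eye, run in duplicate. FIC index = FIC(compound) + FIC(drug), each the MIC in combination divided by the MIC alone; an index ≤ 0.5 was called synergy.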
# [3] = test system: Staphylococcus aureus; assay: Synergistic antibacterial activity against multidrug-resistant Staphylococcus aureus isolate 2224 in presence of cefuroxime by broth microdilution assay; assay type: functional; summary of the method: as §2
# [4] = test system: Staphylococcus aureus; assay: Synergistic antibacterial activity against multidrug-resistant Staphylococcus aureus isolate 256 assessed as fractional Inhibitory concentration index in presence of cloxacillin by broth microdilution assay; assay type: functional
# [5] = test system: Staphylococcus aureus; assay: Synergistic antibacterial activity against multidrug-resistant Staphylococcus aureus isolate 757 in presence of cloxacillin by broth microdilution assay; assay type: functional
# [6] = test system: Staphylococcus aureus; assay: Synergistic antibacterial activity against multidrug-resistant Staphylococcus aureus isolate 417 in presence of cefuroxime by broth microdilution assay; assay type: functional
# [7] = test system: Staphylococcus aureus; assay: Synergistic antibacterial activity against multidrug-resistant Staphylococcus aureus isolate 2516 in presence of amoxicillin by broth microdilution assay; assay type: functional; summary of the method: as §2
# [8] = test system: Staphylococcus aureus; assay: Synergistic antibacterial activity against multidrug-resistant Staphylococcus aureus isolate 417 assessed as fractional Inhibitory concentration index in presence of meropenem by broth microdilution assay; assay type: functional
# [9] = test system: Staphylococcus aureus; assay: Synergistic antibacterial activity against multidrug-resistant Staphylococcus aureus isolate 2224 in presence of meropenem by broth microdilution assay; assay type: functional; summary of the method: as §2
# [10] = test system: Staphylococcus aureus; assay: Synergistic antibacterial activity against multidrug-resistant Staphylococcus aureus isolate 2516 assessed as fractional Inhibitory concentration index in presence of cloxacillin by broth microdilution assay; assay type: functional
# Summary of the method: (§3)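 CLSI broth microdilution run on clinical MRSA isolates with each β-lactam alone, the test agent alone, and the two combined; agents dissolved in DMSO. Growth inhibition was read by eye. FIC index = FIC(compound) + FIC(β-lactam), where each FIC is the MIC in combination divided by the MIC alone. An index ≤0.5 was taken as synergy.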
# [11] = test system: Staphylococcus aureus; assay: Synergistic antibacterial activity against multidrug-resistant Staphylococcus aureus isolate 417 in presence of meropenem by broth microdilution assay; assay type: functional
# [12] = test system: Staphylococcus aureus; assay: Synergistic antibacterial activity against multidrug-resistant Staphylococcus aureus isolate 1136 assessed as fractional Inhibitory concentration index in presence of cefuroxime by broth microdilution assay; assay type: functional; summary of the method: as §3
# [13] = test system: Staphylococcus aureus; assay: Synergistic antibacterial activity against multidrug-resistant Staphylococcus aureus isolate 256 in presence of methicillin by broth microdilution assay; assay type: functional; summary of the method: as §1
# [14] = test system: Staphylococcus aureus; assay: Synergistic antibacterial activity against multidrug-resistant Staphylococcus aureus isolate 1136 in presence of meropenem by broth microdilution assay; assay type: functional; summary of the method: as §2
# [15] = test system: Staphylococcus aureus; assay: Synergistic antibacterial activity against multidrug-resistant Staphylococcus aureus isolate 231 assessed as fractional Inhibitory concentration index in presence of cloxacillin by broth microdilution assay; assay type: functional; summary of the method: as §3
# [16] = test system: Staphylococcus aureus; assay: Antibacterial activity against multidrug-resistant Staphylococcus aureus ATCC 43300 infected in BALB/C mouse assessed as mouse survival at 50 mg/kg, ip bid co-administered with 25 mg/kg, ip bid cefuroxime measured on day 4 post infection (reference value: 50%)
# [17] = test system: Staphylococcus aureus; assay: Synergistic antibacterial activity against multidrug-resistant Staphylococcus aureus isolate 3411 in presence of cefuroxime by broth microdilution assay; assay type: functional
# [18] = test system: Staphylococcus aureus; assay: Synergistic antibacterial activity against multidrug-resistant Staphylococcus aureus isolate 1344 in presence of cefuroxime by broth microdilution assay; assay type: functional; summary of the method: as §2
# [19] = test system: Staphylococcus aureus; assay: Synergistic antibacterial activity against multidrug-resistant Staphylococcus aureus isolate 417 in presence of amoxicillin by broth microdilution assay; assay type: functional
# [20] = test system: Staphylococcus aureus; assay: Antibacterial activity against multidrug-resistant Staphylococcus aureus isolate 2728 by broth microdilution assay; assay type: functional
# Summary of the method: (§4)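 Broth microdilution MIC per CLSI guidelines against clinical MRSA isolates, for β-lactams and test compound alone and in combination. Compounds were dissolved in DMSO. Growth was read by eye, in duplicate. FIC index = FIC(compound) + FIC(drug); synergy defined as FIC index ≤0.5.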
# [21] = test system: Staphylococcus aureus; assay: Antibacterial activity against multidrug-resistant Staphylococcus aureus isolate 2919 by broth microdilution assay; assay type: functional; summary of the method: as §4
# [22] = test system: Staphylococcus aureus; assay: Synergistic antibacterial activity against multidrug-resistant Staphylococcus aureus isolate 254 assessed as fractional Inhibitory concentration index in presence of cefuroxime by broth microdilution assay; assay type: functional
# [23] = test system: Staphylococcus aureus; assay: Synergistic antibacterial activity against multidrug-resistant Staphylococcus aureus isolate 2516 assessed as fractional Inhibitory concentration index in presence of methicillin by broth microdilution assay; assay type: functional; summary of the method: as §3
# [24] = test system: Staphylococcus aureus; assay: Synergistic antibacterial activity against multidrug-resistant Staphylococcus aureus isolate 1717 in presence of cloxacillin by broth microdilution assay; assay type: functional; summary of the method: as §2
# [25] = test system: Staphylococcus aureus; assay: Synergistic antibacterial activity against multidrug-resistant Staphylococcus aureus isolate 2919 assessed as fractional Inhibitory concentration index in presence of methicillin by broth microdilution assay; assay type: functional
# [26] = test system: Staphylococcus aureus; assay: Synergistic antibacterial activity against multidrug-resistant Staphylococcus aureus isolate 256 assessed as fractional Inhibitory concentration index in presence of amoxicillin by broth microdilution assay; assay type: functional
# [27] = test system: Staphylococcus aureus; assay: Synergistic antibacterial activity against multidrug-resistant Staphylococcus aureus isolate 2490 in presence of amoxicillin by broth microdilution assay; assay type: functional; summary of the method: as §2
# [28] = test system: Staphylococcus aureus; assay: Synergistic antibacterial activity against multidrug-resistant Staphylococcus aureus isolate 2490 assessed as fractional Inhibitory concentration index in presence of cloxacillin by broth microdilution assay; assay type: functional; summary of the method: as §3
# [29] = test system: Staphylococcus aureus; assay: Synergistic antibacterial activity against multidrug-resistant Staphylococcus aureus isolate 3580 assessed as fractional Inhibitory concentration index in presence of meropenem by broth microdilution assay; assay type: functional
# [30] = test system: Staphylococcus aureus; assay: Synergistic antibacterial activity against multidrug-resistant Staphylococcus aureus isolate 1344 in presence of amoxicillin by broth microdilution assay; assay type: functional; summary of the method: as §2
# [31] = test system: Staphylococcus aureus; assay: Synergistic antibacterial activity against multidrug-resistant Staphylococcus aureus isolate 358 in presence of cefuroxime by broth microdilution assay; assay type: functional
# [32] = test system: Staphylococcus aureus; assay: Synergistic antibacterial activity against multidrug-resistant Staphylococcus aureus isolate 3267 in presence of cloxacillin by broth microdilution assay; assay type: functional; summary of the method: as §1
# [33] = test system: Staphylococcus aureus; assay: Synergistic antibacterial activity against multidrug-resistant Staphylococcus aureus isolate 1717 assessed as fractional Inhibitory concentration index in presence of meropenem by broth microdilution assay; assay type: functional; summary of the method: as §3
# [34] = test system: Staphylococcus aureus; assay: Synergistic antibacterial activity against multidrug-resistant Staphylococcus aureus isolate 2973 in presence of meropenem by broth microdilution assay; assay type: functional; summary of the method: as §1
# [35] = test system: Staphylococcus aureus; assay: Synergistic antibacterial activity against multidrug-resistant Staphylococcus aureus isolate 3332 in presence of amoxicillin by broth microdilution assay; assay type: functional; summary of the method: as §1
# [36] = test system: Staphylococcus aureus; assay: Synergistic antibacterial activity against multidrug-resistant Staphylococcus aureus isolate 417 assessed as fractional Inhibitory concentration index in presence of cloxacillin by broth microdilution assay; assay type: functional
# [37] = test system: Staphylococcus aureus; assay: Synergistic antibacterial activity against multidrug-resistant Staphylococcus aureus isolate 1449 assessed as fractional Inhibitory concentration index in presence of cloxacillin by broth microdilution assay; assay type: functional; summary of the method: as §3
structure (smiles),measurement,setting,value
CCCCCCCCCNc1ccc(F)c(C(N)=O)c1F,MIC,[1],2 µg/mL
same,MIC,[2],4 µg/mL
same,MIC,[3],2 µg/mL
same,fractional inhibitory concentration index (FICI),[4],0.1
same,MIC,[5],1 µg/mL
same,MIC,[6],2 µg/mL
same,MIC,[7],8 µg/mL
same,fractional inhibitory concentration index (FICI),[8],0.2
same,MIC,[9],8 µg/mL
same,fractional inhibitory concentration index (FICI),[10],0.2
same,MIC,[11],4 µg/mL
same,fractional inhibitory concentration index (FICI),[12],0.1
same,MIC,[13],4 µg/mL
same,MIC,[14],8 µg/mL
same,fractional inhibitory concentration index (FICI),[15],0.3
same,Activity,[16],100%
same,MIC,[17],2 µg/mL
same,MIC,[18],4 µg/mL
same,MIC,[19],8 µg/mL
same,MIC,[20],128 µg/mL
same,MIC,[21],16 µg/mL
same,fractional inhibitory concentration index (FICI),[22],0.3
same,fractional inhibitory concentration index (FICI),[23],0.2
same,MIC,[24],1 µg/mL
same,fractional inhibitory concentration index (FICI),[25],0.4
same,fractional inhibitory concentration index (FICI),[26],0.1
same,MIC,[27],8 µg/mL
same,fractional inhibitory concentration index (FICI),[28],0.6
same,fractional inhibitory concentration index (FICI),[29],1.3
same,MIC,[30],16 µg/mL
same,MIC,[31],2 µg/mL
same,MIC,[32],1 µg/mL
same,fractional inhibitory concentration index (FICI),[33],3
same,MIC,[34],4 µg/mL
same,MIC,[35],8 µg/mL
same,fractional inhibitory concentration index (FICI),[36],0.1
same,fractional inhibitory concentration index (FICI),[37],0.6
